From ChEMBL document CHEMBL2401625, “Synthesis and evaluation of pharmacological properties of some new xanthone derivatives with piperazine moiety” (Bioorg Med Chem Lett, 2013)
Blank lines part the entries; values can stand above or below the compound they belong to. Active and inactive are the calls of the source. The rule behind the calls is not given here.

Key:
Rattus norvegicus [1] = assay: Anticonvulsant activity in po dosed Sprague-Dawley rat assessed as protection against subcutaneous metrazole-induced seizures after 4 hrs; type: functional
Outline: (§1)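 Quantitative oral assay in rats, run at a time to peak effect of 4 h. ED50 is the dose protecting 50% of animals against MES or ScMet seizures, with 95% confidence interval. TD50 is the dose giving neurotoxicity in 50% of animals. PI = TD50/ED50.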

Rattus norvegicus [2] = assay: Neurotoxicity in Sprague-Dawley rat assessed as minimal motor impairment at 30 mg/kg, po after 1 hr by rotorod test; conditions: in vivo
Mus musculus [3] = assay: Neurotoxicity in CF1 mouse assessed as minimal motor impairment at 100 mg/kg, ip after 0.5 hrs by rotorod test; type: toxicity, organism-based; design: dose 100 mg/kg, route intraperitoneal; conditions: in vivo
Outline: (§2)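 Rotarod neurotoxicity screen in mice dosed i.p. at 30, 100 or 300 mg/kg, read 0.5 or 4 h after dosing. The animal must stay on a rod rotating at 6 rpm without falling, measured 3 times within 1 min. A fall counts as minimal motor impairment. Result is recorded as impaired animals over animals used.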

Rattus norvegicus [4] = assay: Neurotoxicity in Sprague-Dawley rat assessed as minimal motor impairment at 30 mg/kg, po after 0.5 hrs by rotorod test; conditions: in vivo
Rattus norvegicus [5] = assay: Protective index, ratio of TD50 for po dosed Sprague-Dawley rat assessed as minimal motor impairment by rotorod test to ED50 for po dosed Sprague-Dawley rat assessed as protection against maximal electroshock-induced seizures; type: functional; outline: as §1
Rattus norvegicus [6] = assay: Neurotoxicity in Sprague-Dawley rat assessed as minimal motor impairment at 30 mg/kg, po after 2 hrs by rotorod test; conditions: in vivo
Mus musculus [7] = assay: Neurotoxicity in CF1 mouse assessed as minimal motor impairment at 300 mg/kg, ip after 0.5 hrs by rotorod test; type: toxicity, organism-based; design: dose 300 mg/kg, route intraperitoneal; conditions: in vivo; outline: as §2
[8] = Neurotoxicity in po dosed Sprague-Dawley rat assessed as minimal motor impairment by rotorod test; type: toxicity, organism-based; conditions: in vivo
Rattus norvegicus [9] = assay: Neurotoxicity in Sprague-Dawley rat assessed as minimal motor impairment at 30 mg/kg, po after 4 hrs by rotorod test; conditions: in vivo
Rattus norvegicus [10] = assay: Anticonvulsant activity in po dosed Sprague-Dawley rat assessed as protection against maximal electroshock-induced seizures after 4 hrs; type: functional; outline: as §1
Mus musculus [11] = assay: Neurotoxicity in CF1 mouse assessed as minimal motor impairment at 30 mg/kg, ip after 0.5 hrs by rotorod test; type: toxicity, organism-based; design: dose 30 mg/kg, route intraperitoneal; conditions: in vivo; outline: as §2
Mus musculus [12] = assay: Neurotoxicity in CF1 mouse assessed as minimal motor impairment at 300 mg/kg, ip after 4 hrs by rotorod test; type: toxicity, organism-based; design: dose 300 mg/kg, route intraperitoneal; conditions: in vivo; outline: as §2
Mus musculus [13] = assay: Neurotoxicity in CF1 mouse assessed as minimal motor impairment at 30 mg/kg, ip after 4 hrs by rotorod test; type: toxicity, organism-based; design: dose 30 mg/kg, route intraperitoneal; conditions: in vivo; outline: as §2
Mus musculus [14] = assay: Neurotoxicity in CF1 mouse assessed as minimal motor impairment at 100 mg/kg, ip after 4 hrs by rotorod test; type: toxicity, organism-based; design: dose 100 mg/kg, route intraperitoneal; conditions: in vivo; outline: as §2
Rattus norvegicus [15] = assay: Neurotoxicity in Sprague-Dawley rat assessed as minimal motor impairment at 30 mg/kg, po after 0.25 hrs by rotorod test; conditions: in vivo
Mus musculus [16] = assay: Anticonvulsant activity in CF1 mouse assessed as protection against subcutaneous metrazole-induced seizures at 300 mg/kg, ip after 4 hrs; type: functional, organism-based; design: dose 300 mg/kg
Outline: (§3)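 Mice given compound i.p. at 30, 100 or 300 mg/kg and tested 0.5 or 4 h after dosing. Seizures were induced by maximal electroshock (MES) or subcutaneous metrazole (ScMet). Prevention of seizures counts as protection. Result is recorded as number of animals protected over number tested.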

Mus musculus [17] = assay: Anticonvulsant activity in CF1 mouse assessed as protection against subcutaneous metrazole-induced seizures at 100 mg/kg, ip after 4 hrs; type: functional, organism-based; design: dose 100 mg/kg; outline: as §3
Mus musculus [18] = assay: Anticonvulsant activity in CF1 mouse assessed as protection against maximal electroshock-induced seizures at 30 mg/kg, ip after 4 hrs; type: functional, organism-based; design: dose 30 mg/kg; outline: as §3
Rattus norvegicus [19] = organism: Rattus norvegicus; assay: Displacement of [3H]CGP-12177 from beta1-adrenergic receptor in rat cerebral cortex at 50 uM after 60 mins by scintillation counting; type: tissue-based
Rattus norvegicus [20] = assay: Anticonvulsant activity in Sprague-Dawley rat assessed as protection against maximal electroshock-induced seizures at 30 mg/kg, po after 1 hr; type: functional, organism-based; design: dose 30 mg/kg
Outline: (§4)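 Rats dosed orally at 30 mg/kg and tested in MES at several time points after dosing. Protection means seizures were prevented. Result is recorded as number of animals protected over number tested.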

Mus musculus [21] = assay: Anticonvulsant activity in CF1 mouse assessed as protection against maximal electroshock-induced seizures at 30 mg/kg, ip after 0.5 hrs; type: functional, organism-based; design: dose 30 mg/kg; outline: as §3
Rattus norvegicus [22] = assay: Anticonvulsant activity in Sprague-Dawley rat assessed as protection against maximal electroshock-induced seizures at 30 mg/kg, po after 0.5 hrs; type: functional, organism-based; design: dose 30 mg/kg; outline: as §4
Mus musculus [23] = assay: Anticonvulsant activity in CF1 mouse assessed as protection against maximal electroshock-induced seizures at 100 mg/kg, ip after 4 hrs; type: functional, organism-based; design: dose 100 mg/kg; outline: as §3
Mus musculus [24] = assay: Anticonvulsant activity in CF1 mouse assessed as protection against subcutaneous metrazole-induced seizures at 30 mg/kg, ip after 4 hrs; type: functional, organism-based; design: dose 30 mg/kg; outline: as §3
Mus musculus [25] = assay: Anticonvulsant activity in CF1 mouse assessed as protection against subcutaneous metrazole-induced seizures at 100 mg/kg, ip after 0.5 hrs; type: functional, organism-based; design: dose 100 mg/kg; outline: as §3
Rattus norvegicus [26] = assay: Anticonvulsant activity in Sprague-Dawley rat assessed as protection against maximal electroshock-induced seizures at 30 mg/kg, po after 2 hrs; type: functional, organism-based; design: dose 30 mg/kg; outline: as §4
Mus musculus [27] = assay: Anticonvulsant activity in CF1 mouse assessed as protection against maximal electroshock-induced seizures at 300 mg/kg, ip after 4 hrs; type: functional, organism-based; design: dose 300 mg/kg; outline: as §3
Mus musculus [28] = assay: Anticonvulsant activity in CF1 mouse assessed as protection against subcutaneous metrazole-induced seizures at 30 mg/kg, ip after 0.5 hrs; type: functional, organism-based; design: dose 30 mg/kg; outline: as §3
Rattus norvegicus [29] = assay: Anticonvulsant activity in Sprague-Dawley rat assessed as protection against maximal electroshock-induced seizures at 30 mg/kg, po after 0.25 hrs; type: functional, organism-based; design: dose 30 mg/kg; outline: as §4
Mus musculus [30] = assay: Anticonvulsant activity in CF1 mouse assessed as protection against subcutaneous metrazole-induced seizures at 300 mg/kg, ip after 0.5 hrs; type: functional, organism-based; design: dose 300 mg/kg; outline: as §3

Structure (SMILES): COc1ccc2c(=O)c3cc(CN4CCN(Cc5ccccc5)CC4)ccc3oc2c1
- ED50 (Rattus norvegicus [1]): > 250 mg/kg
- Activity (Rattus norvegicus [2]): Non-toxic
- Activity (Mus musculus [3]): Non-toxic
- Activity (Rattus norvegicus [4]): Non-toxic
- Ratio TD50/ED50 (Rattus norvegicus [5]): >2.86
- Activity (Rattus norvegicus [6]): Non-toxic
- Activity (Mus musculus [7]): Non-toxic
- TD50 [8]: > 300 mg/kg
- Activity (Rattus norvegicus [9]): Non-toxic
- ED50 (Rattus norvegicus [10]): 105 mg/kg
- Activity (Mus musculus [11]): Non-toxic
- Activity (Mus musculus [12]): Non-toxic
- Activity (Mus musculus [13]): Non-toxic
- Activity (Mus musculus [14]): Non-toxic
- Activity (Rattus norvegicus [15]): Non-toxic

- inhibition (Rattus norvegicus [19]): inactive
Structure (SMILES): COc1ccc2c(=O)c3cc(CN4CCN(C)CC4)ccc3oc2c1
- Activity (Mus musculus [16]): inactive
- Activity (Mus musculus [17]): inactive
- Activity (Mus musculus [18]): inactive
- Activity (Rattus norvegicus [20]): inactive
- Activity (Mus musculus [21]): inactive
- Activity (Rattus norvegicus [22]): inactive
- Activity (Mus musculus [23]): inactive
- Activity (Mus musculus [24]): inactive
- Activity (Mus musculus [25]): inactive
- Activity (Rattus norvegicus [26]): inactive
- Activity (Mus musculus [27]): Active
- Activity (Mus musculus [28]): inactive
- Activity (Rattus norvegicus [29]): inactive
- Activity (Mus musculus [30]): inactive
